According to EPA's CvTdb concentration-time database:
Where “and” joins values, the source holds several entries; their conditions need not be identical. Equal values may be shown once.

Assays:
rat = experiment: amount in urine after dosing (umol); details: inhalation, duration: 4 hr, F344 (Harlan Winkelmann)
mouse = experiment: concentration in blood after dosing; negative times count back from the end of exposure; details: dosed: tert-amyl methyl ether, inhalation, duration: 6 hr, CD-1 (Charles River)
Procedure, shortened: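 Data points giving concentration or amount against time came from published in vivo toxicokinetic studies and from two structured collections. PubMed searching, classifier screening and manual review located the studies. Most points were digitised from plot screenshots using WebPlotDigitizer, the rest were copied from tables, and all keep their reported units.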

CC(C)(O)C(=O)O [2-hydroxyisobutyrate]
rat
Details | amount in urine
5.92 h, dosed: ethyl tert-butyl ether, 4.5 ppm | 0.229
5.923 h, dosed: methyl tert-butyl ether, 38.7 ppm | 1.23
5.99 h, dosed: ethyl tert-butyl ether, 40.6 ppm | 1.23
11.86 h, dosed: ethyl tert-butyl ether, 4.5 ppm | 0.657
11.94 h, dosed: ethyl tert-butyl ether, 40.6 ppm | 3.65
11.94 h, dosed: methyl tert-butyl ether, 38.7 ppm | 6.37
11.97 h, dosed: methyl tert-butyl ether, 4.5 ppm | 0.837
17.79 h, dosed: ethyl tert-butyl ether, 4.5 ppm | 1.03
17.99 h, dosed: methyl tert-butyl ether, 38.7 ppm | 2.57
18.01 h, dosed: methyl tert-butyl ether, 4.5 ppm | 0.625
18.03 h, dosed: ethyl tert-butyl ether, 40.6 ppm | 5.39
23.79 h, dosed: ethyl tert-butyl ether, 4.5 ppm | 0.405
23.95 h, dosed: methyl tert-butyl ether, 4.5 ppm | 0.205
23.95 h, dosed: methyl tert-butyl ether, 38.7 ppm | 0.915
23.98 h, dosed: ethyl tert-butyl ether, 40.6 ppm | 0.922
29.73 h, dosed: ethyl tert-butyl ether, 4.5 ppm | 0.355
29.93 h, dosed: ethyl tert-butyl ether, 40.6 ppm | 0.521
29.93 h, dosed: methyl tert-butyl ether, 38.7 ppm | 0.315
29.96 h, dosed: methyl tert-butyl ether, 4.5 ppm | 0.239

CC(O)C(C)(C)O (stereo not given) [2-methyl-2,3-butanediol]
amount in urine, rat, dosed: tert-amyl methyl ether
Details | 3.8 ppm | 38.4 ppm
5.961 h | – | 1.13
5.981 h | 0.237 | –
11.86 h | 0.262 | –
12.08 h | – | 2.25
17.94 h | 0.179 | 1.18
23.82 h | 0.0479 | –
23.95 h | – | 0.366
29.9 h | 0.0229 | –
29.96 h | – | 0.165
35.73 h | 0.0302 | –
36.08 h | – | 0.225
41.81 h | 0.024 | –
41.88 h | – | 0.175
47.74 h | 0.0115 | –
47.95 h | – | 0.084

CCC(C)(C)O [tertiary amyl alcohol]
mouse, male
Details | concentration in blood
0.1295 h, 2500 ppm | 209000 ng/mL
0.1808 h, 500 ppm | 29600 ng/mL
0.1823 h, 500 ppm | 32600 ng/mL
0.1835 h, 500 ppm | 34900 ng/mL
0.1993 h, 2500 ppm | 170000 ng/mL
0.2 h, 2500 ppm | 165000 ng/mL
0.2011 h, 2500 ppm | 158000 ng/mL
0.5116 h, 500 ppm | 16700 ng/mL
0.5437 h, 500 ppm | 19500 ng/mL
0.545 h, 500 ppm | 22000 ng/mL
0.5455 h, 500 ppm | 23100 ng/mL
0.5766 h, 2500 ppm | 194000 ng/mL
0.5768 h, 2500 ppm | 193000 ng/mL
0.5776 h, 2500 ppm | 187000 ng/mL
0.59 h, 2500 ppm | 109000 ng/mL
1.057 h, 500 ppm | 3620 ng/mL
1.059 h, 500 ppm | 7190 ng/mL
1.061 h, 500 ppm | 12200 ng/mL
1.062 h, 500 ppm | 12600 ng/mL
1.12 h, 2500 ppm | 175000 ng/mL
1.123 h, 2500 ppm | 155000 ng/mL and 153000 ng/mL and 151000 ng/mL
1.914 h, 500 ppm | 752 ng/mL
1.945 h, 500 ppm | 139 ng/mL
2.052 h, 2500 ppm | 105000 ng/mL
2.058 h, 2500 ppm | 66500 ng/mL and 65300 ng/mL
2.059 h, 2500 ppm | 57700 ng/mL
4.101 h, 2500 ppm | 3630 ng/mL and 1940 ng/mL
9.951 h, 500 ppm | 73.9 ng/mL
10.17 h, 2500 ppm | 1840 ng/mL
17.96 h, 500 ppm | 8.51 ng/mL
18.11 h, 2500 ppm | 2120 ng/mL
126 s, 500 ppm | 44300 ng/mL
133 s, 2500 ppm | 192000 ng/mL
137 s, 2500 ppm | 184000 ng/mL
138 s, 2500 ppm | 183000 ng/mL
151 s, 500 ppm | 57900 ng/mL
343 s, 500 ppm | 42500 ng/mL

mouse, male, during exposure
Details | concentration in blood
-6 h, 100 ppm | 3.59 ng/mL
-5.999 h, 500 ppm | 1220 ng/mL
-5.907 h, 500 ppm | 2450 ng/mL
-5.876 h, 500 ppm | 2750 ng/mL
-5.873 h, 2500 ppm | 2950 ng/mL
-5.818 h, 100 ppm | 247 ng/mL and 289 ng/mL
-5.817 h, 100 ppm | 326 ng/mL and 401 ng/mL
-5.814 h, 500 ppm | 4080 ng/mL
-5.771 h, 100 ppm | 487 ng/mL
-5.747 h, 2500 ppm | 7170 ng/mL
-5.725 h, 100 ppm | 600 ng/mL
-5.72 h, 500 ppm | 7750 ng/mL
-5.659 h, 100 ppm | 386 ng/mL and 450 ng/mL
-5.567 h, 500 ppm | 6220 ng/mL
-5.507 h, 500 ppm | 5100 ng/mL
-5.476 h, 100 ppm | 694 ng/mL
-5.474 h, 500 ppm | 9590 ng/mL
-5.464 h, 2500 ppm | 25700 ng/mL
-5.433 h, 2500 ppm | 29900 ng/mL
-5.244 h, 2500 ppm | 40100 ng/mL
-5.135 h, 500 ppm | 11400 ng/mL and 11600 ng/mL
-5.134 h, 500 ppm | 13700 ng/mL and 14100 ng/mL
-4.958 h, 100 ppm | 720 ng/mL
-4.937 h, 100 ppm | 510 ng/mL
-4.936 h, 100 ppm | 630 ng/mL
-4.934 h, 100 ppm | 828 ng/mL
-4.899 h, 2500 ppm | 67100 ng/mL
-4.898 h, 2500 ppm | 64100 ng/mL and 61600 ng/mL
-4.897 h, 2500 ppm | 57400 ng/mL
-4.057 h, 500 ppm | 20900 ng/mL
-4.055 h, 500 ppm | 23900 ng/mL
-4.054 h, 500 ppm | 26200 ng/mL and 27300 ng/mL
-4 s, 500 ppm | 33800 ng/mL
-3.898 h, 100 ppm | 686 ng/mL
-3.897 h, 100 ppm | 870 ng/mL
-3.895 h, 100 ppm | 1130 ng/mL
-3.874 h, 100 ppm | 926 ng/mL
-3.797 h, 2500 ppm | 131000 ng/mL
-3.796 h, 2500 ppm | 123000 ng/mL and 121000 ng/mL
-3.791 h, 2500 ppm | 94900 ng/mL
-2.118 h, 500 ppm | 33200 ng/mL
-2.087 h, 500 ppm | 34400 ng/mL and 34600 ng/mL
-2.086 h, 500 ppm | 36700 ng/mL
-1.99 h, 2500 ppm | 155000 ng/mL
-1.979 h, 100 ppm | 1160 ng/mL
-1.978 h, 100 ppm | 1210 ng/mL
-1.96 h, 2500 ppm | 162000 ng/mL
-1.957 h, 2500 ppm | 146000 ng/mL
-1.953 h, 100 ppm | 1570 ng/mL

CCC(C)(C)OC [tertiary amyl methyl ether]
mouse
Details | concentration in blood [ng/mL]
0.102 h, 100 ppm, male | 239
0.1024 h, 100 ppm, male | 295
0.1031 h, 100 ppm, male | 389
0.1368 h, 500 ppm, male | 3510
0.1371 h, 500 ppm, male | 4130
0.1374 h, 500 ppm, male | 4840
0.1381 h, 500 ppm, male | 6060
0.1502 h, 100 ppm, male | 655
0.1928 h, 2500 ppm, male | 29900
0.1936 h, 2500 ppm, male | 24400
0.3202 h, 500 ppm, male | 2390
0.3841 h, 2500 ppm, male | 24800
0.385 h, 2500 ppm, male | 19700
0.3858 h, 2500 ppm, male | 14700
0.4399 h, 100 ppm, male | 209
0.444 h, 2500 ppm, female | 22700
0.4444 h, 2500 ppm, female | 20100
0.4448 h, 2500 ppm, female | 17200
0.4618 h, 100 ppm, male | 127
0.4629 h, 100 ppm, male | 273
0.8712 h, 500 ppm, male | 37.4
0.8718 h, 500 ppm, male | 1260
0.9575 h, 2500 ppm, male | 15100
0.9591 h, 2500 ppm, male | 4950
0.9832 h, 2500 ppm, female | 10000
1.014 h, 2500 ppm, female | 15500
1.656 h, 100 ppm, male | 2.6
2.039 h, 2500 ppm, male | 5350
2.04 h, 2500 ppm, male | 286
9.736 h, 500 ppm, male | 67.1
9.816 h, 100 ppm, male | 1.38
9.95 h, 2500 ppm, male | 153
17.75 h, 100 ppm, male | 3.94
17.86 h, 2500 ppm, male | 441
57.5 min, 2500 ppm, male | 10000
224 s, 2500 ppm, female | 37500
226 s, 2500 ppm, female | 34900
229 s, 2500 ppm, female | 29400

mouse, during exposure
Details | concentration in blood
-171 s, 100 ppm, male | 1330 ng/mL
-165 s, 100 ppm, male | 1570 ng/mL
-160 s, 100 ppm, male | 1750 ng/mL
-6 h, 100 ppm, male | 1190 ng/mL
-6 h, 2500 ppm, male | 19400 ng/mL
-5.956 h, 100 ppm, male | 1080 ng/mL
-5.842 h, 100 ppm, male | 1220 ng/mL
-5.755 h, 100 ppm, male | 806 ng/mL
-5.69 h, 500 ppm, male | 7230 ng/mL
-5.688 h, 500 ppm, male | 9580 ng/mL
-5.663 h, 100 ppm, male | 1040 ng/mL
-5.662 h, 100 ppm, male | 1100 ng/mL
-5.642 h, 100 ppm, male | 814 ng/mL
-5.627 h, 2500 ppm, female | 37500 ng/mL
-5.168 h, 500 ppm, male | 7230 ng/mL
-5.167 h, 500 ppm, male | 8960 ng/mL
-5.138 h, 500 ppm, male | 5900 ng/mL
-5.124 h, 100 ppm, male | 780 ng/mL
-5.123 h, 100 ppm, male | 866 ng/mL
-5.122 h, 100 ppm, male | 1090 ng/mL
-5.094 h, 2500 ppm, female | 64100 ng/mL
-5.092 h, 2500 ppm, female | 54400 ng/mL
-5.089 h, 2500 ppm, female | 32500 ng/mL
-5.084 h, 2500 ppm, male | 49400 ng/mL
-5.083 h, 2500 ppm, male | 44300 ng/mL
-5.081 h, 2500 ppm, male | 34600 ng/mL
-5.077 h, 2500 ppm, male | 9690 ng/mL
-5.053 h, 2500 ppm, male | 59500 ng/mL
-4.247 h, 500 ppm, male | 9570 ng/mL
-4.246 h, 500 ppm, male | 11400 ng/mL
-4.245 h, 500 ppm, male | 12000 ng/mL
-4.086 h, 100 ppm, male | 926 ng/mL
-4.061 h, 100 ppm, male | 1220 ng/mL
-4.06 h, 100 ppm, male | 1360 ng/mL
-4.007 h, 2500 ppm, male | 71700 ng/mL
-4.005 h, 2500 ppm, male | 61100 ng/mL
-3.988 h, 2500 ppm, female | 67100 ng/mL
-3.987 h, 2500 ppm, female | 61600 ng/mL
-3.974 h, 2500 ppm, male | 66600 ng/mL
-3.972 h, 2500 ppm, male | 49300 ng/mL
-2.21 h, 500 ppm, male | 33800 ng/mL
-2.166 h, 2500 ppm, male | 78800 ng/mL
-2.165 h, 2500 ppm, male | 72500 ng/mL
-2.164 h, 2500 ppm, male | 66200 ng/mL
-2.159 h, 2500 ppm, female | 96100 ng/mL
-2.144 h, 100 ppm, male | 1310 ng/mL and 1340 ng/mL
-2.142 h, 100 ppm, male | 1570 ng/mL
-2.129 h, 500 ppm, male | 11900 ng/mL
-2.128 h, 500 ppm, male | 13700 ng/mL
-2.127 h, 500 ppm, male | 15500 ng/mL
-2.125 h, 2500 ppm, female | 81400 ng/mL
-2.122 h, 100 ppm, male | 1220 ng/mL
-0.1963 h, 500 ppm, male | 12000 ng/mL
-0.1937 h, 500 ppm, male | 17200 ng/mL
-0.1933 h, 500 ppm, male | 17800 ng/mL
-0.1652 h, 2500 ppm, male | 83400 ng/mL
-0.1636 h, 2500 ppm, male | 73700 ng/mL
-0.1617 h, 2500 ppm, male | 61500 ng/mL
-0.1057 h, 2500 ppm, female | 101000 ng/mL
-0.1034 h, 2500 ppm, female | 86400 ng/mL
-0.1026 h, 2500 ppm, female | 81300 ng/mL
